Compound activity deposited in PubChem by several laboratories.
This is a sample that favours compounds with a hit; in the whole collection about 3.2% have one here.
SMARCA2 act: SMARCA2 (BRM) function activators, primary screen, cell-based, luminescence, high throughput. MG213 cells, MMTV-luciferase reporter, dexamethasone, overnight. activation, % at 9.1 µM. 370,000 tested, 1% active; in the data active = activation above about 7.8%
NR2E3 ag-1: inhibitors of NR2E3-RetCOR corepressor binding, primary screen, NR2E3 agonist project, biochemical, TR-FRET, GST-NR2E3, biotin-RetCOR; Photoreceptor-specific nuclear receptor (Homo sapiens), Q9Y5X4; 1536-well; 320,000 tested, 0.12% active; inhibition of corepressor binding, % at 4.78 µM;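 active = percent inhibition above the cutoff of mean plus 3 SD of all tested compounds, set per screening campaign, cut at about 20% in these data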
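System: GST-tagged NR2E3 plus biotinylated RetCOR corepressor; Buffer or medium: pH 7.5 Tris-based buffer; Probe or stimulus: RetCOR corepressor, biotinylated, 7 nM; Doses: compound at 4.8 µM, single dose; Schedule: 5 h incubation at 4 °C; Technique: time-resolved FRET; Evaluation: percent inhibition of TR-FRET ratio; Replication: one well per compound, singlicate testing.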
DAX1 inh-1: DAX1 (NR0B1) inhibitors on StAR promoter, primary screen, cell-based, luminescence, SF-1 (NR5A1), full-length DAX-1; HEK293T StAR-luciferase reporter, SF-1/DAX-1 repression relief; inhibition, % at 6.8 µM; 370,000 tested, 1.1% active; AID 652010, 2013;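 active = inhibition above the mean over all tested compounds plus 3 SD, cut at about 3.6% in these data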;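 note: higher inhibition means more luminescence from relief of DAX-1 repression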
DAX1 inh-2: DAX1 (NR0B1) inhibitors, primary screen, cell-based, HEK293, Gal4-DAX1, luciferase luminescence; Nuclear receptor subfamily 0 group B member 1 (Homo sapiens), P51843; HEK293 Gal4-DAX1 luciferase reporter; inhibition, % at 6.75 µM; 340,000 tested, 0.99% active; AID 504766, 2011;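 active = inhibition above the mean over all tested compounds plus 3 SD, cut at about 4.2% in these data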;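 note: inhibition shows as a rise in luminescence from relieved DAX1 repression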
Target sequence (P51843 207-470 limits assumed): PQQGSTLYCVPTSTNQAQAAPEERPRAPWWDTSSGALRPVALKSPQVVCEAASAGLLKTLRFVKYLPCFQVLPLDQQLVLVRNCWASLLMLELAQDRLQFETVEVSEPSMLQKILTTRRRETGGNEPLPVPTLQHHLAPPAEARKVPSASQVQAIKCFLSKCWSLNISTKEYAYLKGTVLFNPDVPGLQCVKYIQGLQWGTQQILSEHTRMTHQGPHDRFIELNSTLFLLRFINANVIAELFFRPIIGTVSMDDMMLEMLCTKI
NR2E3 ag-2: NR2E3 agonists in two-hybrid cells, primary screen, cell-based, luminescence, CHO-S, Gal4-NCOR/VP16-NR2E3; AID 602229, 2012; 360,000 tested, 0.35% active; luciferase; inhibition of corepressor binding, % at 3.98 µM;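 active = inhibition above the mean of all tested compounds plus 3 SD, cut at about 70% in these data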;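 note: higher means lower luciferase signal from less NR2E3 corepressor binding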
JMJD2C inh: inhibitors of GASC-1 histone demethylase, primary screen, biochemical, fluorescence, DELFIA europium; GST-JMJD2C(1-420) H3K9me3 demethylation; 330,000 tested, 0.069% active; Lysine-specific demethylase 4C (Homo sapiens), Q9H3R0; inhibition, % at 2.35 µM;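 active = more than half of a compound's replicate wells show inhibition beyond 50%, single wells judged on their own value; inconclusive = some, but no more than half, of replicates pass 50% inhibition; inactive = no replicate passes 50% inhibition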;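 note: signal counts dimethyl H3K9 product captured on neutravidin plate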
Target sequence (Q9H3R0 1-420 limits assumed): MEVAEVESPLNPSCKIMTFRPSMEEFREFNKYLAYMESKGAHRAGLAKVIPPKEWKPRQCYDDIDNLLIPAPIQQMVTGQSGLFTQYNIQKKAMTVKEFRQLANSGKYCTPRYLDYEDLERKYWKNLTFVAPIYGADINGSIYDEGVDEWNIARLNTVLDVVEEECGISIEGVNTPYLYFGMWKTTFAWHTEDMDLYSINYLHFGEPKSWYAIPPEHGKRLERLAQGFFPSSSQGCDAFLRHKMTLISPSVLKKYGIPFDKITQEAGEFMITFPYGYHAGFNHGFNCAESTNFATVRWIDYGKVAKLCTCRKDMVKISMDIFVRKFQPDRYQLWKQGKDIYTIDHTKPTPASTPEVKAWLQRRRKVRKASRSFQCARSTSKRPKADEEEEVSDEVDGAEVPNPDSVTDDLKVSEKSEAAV
SMARCA2 conf: SMARCA2 (BRM) function activators, confirmation, cell-based, luminescence, triplicate; shares compounds with SMARCA2 act; MG213 cells, MMTV-luciferase with dexamethasone, overnight; MG213 cells expressing E1A, Rb sequestered; DMSO wells 0%, reference activator 100%; activation, % at 9.1 µM; 3,500 tested, 30% active; AID 652260, 2013;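 active = activation above its plate's cutoff, the mean activation of tested wells plus 3 SD, cut at about 7.9% in these data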
GAL4-VP16 Luc: GAL4-VP16 luciferase reporter activation, counter-screen for SMARCA2 (BRM) activator project, cell-based, pG5luc, luminescence, high throughput; activation, % at 9.1 µM; shares compounds with SMARCA2 act; HEK293 GAL4-VP16 pG5luc reporter; scaled: DMSO wells 0%, SAHA wells 100%; 3,500 tested, 41% active; AID 686939, 2013;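 active = activation above the solvent-only control well mean plus 3 SD, averaged across control plates, cut at about 5.2% in these data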
Hits are given with their value; – = inactive; ? = inconclusive; · = no result given.

SMILES	SMARCA2 act	NR2E3 ag-1	DAX1 inh-1	DAX1 inh-2	NR2E3 ag-2	JMJD2C inh	SMARCA2 conf	GAL4-VP16 Luc
O=C(COC(=O)CCC1CCCC1)Nc1cccc(S(=O)(=O)N2CCOCC2)c1	–	–	–	–	–	–	·	·
COc1cc(/C=N/NS(=O)(=O)c2ccc(C)cc2)ccc1OCc1ccc(C(=O)O)cc1	9.4	–	–	–	–	–	19	14
Cc1ccc(O)c(NC(=O)CN(C)S(=O)(=O)c2ccc(Cl)cc2)c1	11	–	–	–	–	–	–	–
COCCNC(=O)[C@]1(C#N)CC(=O)N(C)[C@@H]1c1ccccc1	–	·	–	·	·	·	·	·
Cc1cc(C)c2c(N)c3ccccc3nc2n1	19	–	–	–	–	–	30	–
C=CCN1[C@H](CO)[C@H](c2ccc(C#CC3(O)CCCC3)cc2)[C@@H]1C#N	–	·	–	·	·	·	·	·
O=C(CNc1ccc(Br)cc1)c1ccccc1	–	–	–	–	–	–	·	·
CC(C)(C)NC(=O)NC(=O)COc1ccccc1C#N	9.7	–	–	5.1	–	–	–	12
O=C(CCl)NC1CCCc2ccccc21 (stereo not drawn)	9.3	–	–	–	–	–	–	–
COc1ccc(C(=O)Nc2ccccc2C(=O)N/N=C/c2ccncc2)cc1OC	8.5	–	–	–	–	–	18	6.0
COc1ccc(Nc2c(-c3cc4ccccc4o3)nc3nc(C)cc(C)n23)cc1	8.6	·	–	·	–	·	–	–
C/C(=C/c1[nH]c(N)[n+](CC2CC2)c1Cc1ccccc1)Cn1[nH]c(=O)n(-c2ccccc2)c1=O	–	·	–	·	·	·	·	·
O=C(Nc1ccc2ncccc2c1)c1ccccc1	–	–	–	–	–	–	·	·
Cc1ccc(NCCC(=O)c2cccc([N+](=O)[O-])c2)c(C)c1	8.6	–	–	–	–	–	–	–
COCCn1c(C)cc(C(=O)COC(=O)c2ccc([N+](=O)[O-])o2)c1C	–	–	–	–	–	–	·	·
CN1CCN(c2ccc(-c3cc(NC=O)c4ncc(-c5ccc(F)cc5)n4c3)cc2)CC1	10	·	–	·	–	·	14	12
COC1=C[C@H](C(=O)NC2CCN(Cc3ccccc3)CC2)C(C)C(c2ccccc2)CC1=O (stereo partly drawn)	–	·	–	·	·	·	·	·
COc1ccc(-c2cc(-c3ccccc3O)[nH]n2)cc1OC	13	–	3.6	–	–	–	18	14
C=C(C)C(=O)OC1(C(F)(F)F)Oc2cc(C)ccc2NC1=O (stereo not drawn)	21	–	–	–	–	–	–	–
Cc1ccsc1C(=O)OCC(=O)NCCC1=CCCCC1	8.4	–	–	–	–	–	9.7	–
CC(C)CSC1=NSC2=NC(=O)/C(=C\c3cccs3)C(=N)N12	9.5	–	–	–	–	–	–	5.3
CCOC(=O)c1cn2nc(Oc3ccc(C)cc3)ccc2n1	15	–	–	·	–	–	–	–
CC(C)C(=O)Nc1cccc(NC(=O)c2ccc(Cl)cc2Cl)c1	8.5	–	–	–	–	–	–	–
COc1ccccc1NS(=O)(=O)c1cccc(NC(=O)c2cc3ccccc3oc2=O)c1	8.1	–	–	–	–	–	–	9.5
CS(=O)(=O)Nc1cccc(C2=NN(S(C)(=O)=O)C(c3ccc4c(c3)OCO4)C2)c1 (stereo not drawn)	9.1	–	–	–	–	–	–	7.1
SMILES	SMARCA2 act	NR2E3 ag-1	DAX1 inh-1	DAX1 inh-2	NR2E3 ag-2	JMJD2C inh	SMARCA2 conf	GAL4-VP16 Luc
CC(C)C(=O)Nc1ccc(NC(=O)c2ccco2)cn1	8.1	–	–	–	–	–	–	–
CCN(CC)c1ccc(Nc2cc3n(c(=O)n2)CCc2cc(OC)c(OC)cc2-3)cc1	14.5	–	–	–	–	–	18.1	–
Cc1ccc(NC(=S)NNC(=O)CSc2nc3ccccc3c(=O)n2-c2ccc(Cl)cc2)cc1	–	·	–	·	·	·	·	·
COc1ccc(-c2cn3cccc(C)c3n2)cc1Br	10	–	–	–	–	–	–	14
Fc1ccc(CSc2ccc(-c3ccco3)nn2)cc1	–	–	–	–	–	–	·	·
CCCCCN1CCCCC(NC(=O)c2c(F)cccc2F)C1=O (stereo not drawn)	–	·	–	·	·	·	·	·
O=C1CC(N2CCCN(Cc3ccccc3)CC2)=NC(=O)N1c1ccc(Br)cc1	–	·	–	·	·	·	·	·
COC(=O)C1CCCN(C(=O)C2CCN(S(=O)(=O)c3ccc([N+](=O)[O-])cc3)CC2)C1 (stereo not drawn)	–	·	–	·	·	·	·	·
O=C(CCN1C(=O)COc2ccccc21)NCCN1CCN(c2ccccc2F)CC1	8.7	–	–	–	–	–	–	–
Cc1cc(NC(=O)NC(=O)c2cccc(OC(F)(F)C(F)F)c2)n[nH]1	–	–	–	–	–	–	·	·
OC[C@@H]1CC[C@@H]2O[C@H](CCc3ccc(-c4ccc(F)cc4)cc3)[C@H](n3cc(C4CC4)nn3)C[C@@H]2O1	–	·	–	·	·	·	·	·
COCCNc1nc(NCc2ccccc2)nc2ccsc12	–	·	–	·	–	·	·	·
Cc1cc(C)c2oc(-c3cccc(N)c3)nc2c1	–	–	–	–	–	–	·	·
CC(C)C[C@H]1CN([C@@H](Cc2ccc(O)cc2)CN2CCCC2CN2C(=S)NC[C@@H]2Cc2ccccc2)C(=S)N1CC1CCCCC1 (stereo partly drawn)	8.0	·	–	·	–	·	–	–
Cc1ccnc(N2C(=O)c3cccc4c([N+](=O)[O-])ccc(c34)C2=O)c1	9.9	–	–	–	–	–	–	–
O=C(N/N=C/C(Br)=C/c1ccccc1)C1CC1	9.6	–	–	–	–	–	10.0	5.6
